From PubChem BioAssay
STAT3 act – STAT3 signaling activation; U3A cells, IL-6 STAT3-luciferase reporter, luminescence; 100% = signal with IL-6 EC80 alone; activation (% of control), % at 5.6 µM; hit rate 0.91% among 190,000;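 active = activation above the screen-wide mean of compound activation plus 3 SD, cut at about 130% in these data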;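 note: 0% = background luminescence of wells with medium and substrate only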
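System – human U3A cells carrying STAT3-luciferase construct · Probe or stimulus – Interleukin-6, 33 ng/mL · Schedule – compound 1 h, then IL-6 6 h at 37 °C · Signal – luminescence from STAT3-driven luciferase reporter · Evaluation – percent of IL-6-only median luminescence · Benchmarks – IL-6-only high control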
STAT1 inh – reduces IFN-gamma driven STAT1 reporter signal | NIH 3T3 STAT1-luciferase reporter, luminescence | inhibition, % at 5.5 µM | hit rate 0.35% among 200,000 | AID 920;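 active = inhibition above a set limit, the mean inhibition across all tested compounds plus 3 SD, cut at about 34% in these data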;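 note: 0% = IFN-gamma with DMSO and 100% = IFN-gamma with 300 µM nifuroxazide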
PPC-1+TRAIL kill – PPC-1 cancer cell killing with TRAIL present | PPC-1 cells + TRAIL, ATPLite viability luminescence | cell killing (% activity), % at 4 µM or 5 µM | hit rate 0.41% among 220,000 | AID 1443;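 active = cell killing above 50% in the first pass at 4 µM, then a duplicate retest at 5 µM averaging 50% or more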;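 note: plate controls were cells with TRAIL plus DMSO for no effect and medium-only wells lacking cells for full effect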
HSP90 inh – blocks HSP90-mediated luciferase refolding in reticulocyte lysate | inhibition, % at 5.6 µM | hit rate 0.91% among 290,000 | AID 1789 | Rabbit reticulocyte lysate, luciferase refolding luminescence, 3 h;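 active = inhibition above the screen-wide mean plus 3 SD, computed separately per campaign, cut at about 16% in these data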;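 note: 0% = DMSO wells and 100% = 60 µM geldanamycin wells; inhibitors lower the luminescence because luciferase stays unfolded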
TRAIL sens C8 – sensitizes caspase-8 expressing cells to TRAIL; hit rate 1% among 360,000; inhibition (viability loss, TRAIL sensitization), % at 10 µM; NB7+C8 cells + TRAIL, ATPlite viability luminescence;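 active = compounds causing at least 50% loss of cell viability in the single-dose screen, relative to plate controls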
STAT3 blocker – reduces IL-6 driven STAT3 reporter signal | U3A cells, IL-6 STAT3-luciferase reporter, luminescence; host cell line lacks STAT1 | inhibition, % at 5.5 µM | hit rate 0.89% among 190,000 | AID 862;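 active = inhibition above the mean inhibition across all screened compounds plus 3 SD, cut at about 44% in these data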;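 note: 0% = DMSO only wells and 100% = 100 µM nifuroxazide control wells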
HSP90 confirm – confirmation of HSP90 inhibitors. rabbit reticulocyte lysate, luciferase refolding luminescence, 3 h. hit rate 64% among 2,300. shares compounds with HSP90 inh. inhibition, % at 5.9 µM; in the data active = inhibition above about 18%;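 note: 0% = vehicle wells and 100% = reference inhibitor wells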
luciferase ctr – blocks native firefly luciferase in HSP90 counter-screen; AID 1847; inhibition, % at 5.9 µM; shares compounds with HSP90 inh; hit rate 48% among 2,300; purified native firefly luciferase, luminescence;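 active = inhibition above the mean inhibition of all tested sample wells plus 3 SD, cut at about 10% in these data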;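 note: 0% = DMSO with luciferase and 100% = wells lacking luciferase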
Target sequence (P08659 whole entry, looked up): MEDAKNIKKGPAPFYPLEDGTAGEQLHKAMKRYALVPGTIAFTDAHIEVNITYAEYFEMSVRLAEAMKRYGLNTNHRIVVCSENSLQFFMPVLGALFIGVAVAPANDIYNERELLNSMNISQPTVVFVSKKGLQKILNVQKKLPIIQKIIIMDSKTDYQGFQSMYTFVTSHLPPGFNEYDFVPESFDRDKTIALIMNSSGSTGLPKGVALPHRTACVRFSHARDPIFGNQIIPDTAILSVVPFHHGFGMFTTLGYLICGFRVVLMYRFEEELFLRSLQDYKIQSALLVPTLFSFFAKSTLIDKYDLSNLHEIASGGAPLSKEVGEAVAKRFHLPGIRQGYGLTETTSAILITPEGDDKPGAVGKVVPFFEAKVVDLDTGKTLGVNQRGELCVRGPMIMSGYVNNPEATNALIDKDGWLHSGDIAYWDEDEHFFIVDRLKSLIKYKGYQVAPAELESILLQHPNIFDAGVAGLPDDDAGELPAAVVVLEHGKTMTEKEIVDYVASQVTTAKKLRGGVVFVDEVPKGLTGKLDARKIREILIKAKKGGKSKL
* hit, by the source's call; . = no result given. Rows were chosen to be rich in hits. Some 2.3% of all compounds tested hit in one or more screens of this group.

SMILES	STAT3 act	STAT1 inh	PPC-1+TRAIL kill	HSP90 inh	TRAIL sens C8	STAT3 blocker	HSP90 confirm	luciferase ctr
CC(=O)c1ccc(NC(=O)Nc2ccc3c(c2)nc(C)n3C)cc1	91	-33	-1	2	4	14	.	.
COc1cc(CCC(=O)OCC(=O)Nc2ccc(F)c(F)c2F)cc(OC)c1OC	.	.	.	-2	1	.	.	.
CC(CCc1ccccc1)NCc1ccc(Cl)cc1Cl (centres undefined)	.	.	.	0	-4	.	.	.
Cn1c2ccccc2c(=O)n2c(=O)c3ccccc3cc12	83	-7	4	19*	.	24	23*	-1
CCCCN(CC)CCNC(=O)c1cc2c(C)nc3ccccc3c2o1	100	4	6	2	-19	6	.	.
C/C(=N\Nc1ccc(Cl)c(C(=O)O)c1)c1ccc(N2CCOCC2)cc1	.	.	.	18*	10	.	9	-4
OCC1CCCN(Cc2cn(Cc3ccccc3)nc2-c2cc3ccccc3o2)C1 (centres undefined)	104	-5	5	-1	-1	0	.	.
C=CCN=c1scc(-c2ccco2)n1/N=C/c1ccc(O)c(O)c1O	.	.	13	17*	6	.	25*	-22
CCOc1ccc(NC(=S)Nc2ccc(OCC)cc2)cc1	97	2	5	1	1	8	.	.
O=C(Nc1ccccn1)c1ccc2c(c1)OCO2	89	-28	6	1	8	16	.	.
O=C(N[C@@H](Cc1c[nH]c2ccccc12)C(=O)O)C1CCN(S(=O)(=O)c2cccs2)CC1	.	.	.	20*	-9	.	4	0
O=C(Cc1nc2ccccc2[nH]1)c1cccc([N+](=O)[O-])c1	.	.	12	20*	34	.	27*	5
CC(=O)Nc1ccc(NC(=O)c2cc(S(=O)(=O)N3CCCCC3)ccc2C)cc1	.	.	.	.	10	.	.	.
Cc1ccccc1Cn1nnc(-c2ccc3c(c2)OCO3)n1	99	-20	-3	-4	5	4	.	.
COc1ccc(/C=C/C(=O)OC2CCCCC2CN(C)C)cc1 (centres undefined)	.	.	-1	21*	9	.	1	-4
Cc1ccc2nc(SCC(=O)N(CC(C)C)c3c(N)n(CC(C)C)c(=O)[nH]c3=O)[nH]c2c1	99	-2	20	-2	-9	5	.	.
CC1(C)Cc2nc3sc(C(=O)NCCCO)c(N)c3cc2CS1	111	-20	22	-2	0	-14	.	.
CC(C)c1ccc(NC(=S)Nc2cccc3ccccc23)cc1	.	.	.	21*	7	.	19*	-21
NC(=O)c1sc2nc(-c3ccccc3)ccc2c1N	.	.	.	3	4	.	.	.
Cc1ccc(/C=C2/C(=O)c3ccc(C(=O)O)cc3C2=O)o1	108	3	5	22*	-6	-4	46*	-32
CCCC[N+](C)(C)CCC(=O)NC(C)(C)CS(=O)(=O)[O-]	98	7	14	9	1	6	.	.
CC(C)Nc1nc2ccccc2c(=O)[nH]1	94	0	6	0	-8	18	.	.
CCCCc1ccc(S(=O)(=O)NCCc2ccncc2)cc1	72	8	34	1	10	38	.	.
COc1ccc(C(=O)Nn2c(SCC(=O)NCc3ccccc3)nc3ccccc3c2=O)cc1	67	6	22	68*	20	42	50*	49*
CCOC(=O)CC(NS(=O)(=O)c1ccc2[nH]cc(C(=O)O)c(=O)c2c1)c1ccc(OCC)c(OC)c1 (centres undefined)	.	.	.	2	-23	.	.	.
SMILES	STAT3 act	STAT1 inh	PPC-1+TRAIL kill	HSP90 inh	TRAIL sens C8	STAT3 blocker	HSP90 confirm	luciferase ctr
Cc1ccc(C(=O)Nc2ccc(N3CCN(C)CC3)cc2)cc1C	.	.	.	22*	25	.	29*	23*
COc1ccc(NC(=O)CCCN(C)S(=O)(=O)c2ccc(C)cc2)cc1	104	-3	5	3	3	-2	.	.
O=C(C1CN(C(=O)c2cc3cc(Cl)ccc3o2)c2ccccc2O1)N1CCCCC1 (centres undefined)	.	.	.	.	22	.	.	.
COc1ccc(C(=O)Nc2cccc(/C(C)=N\NC(=O)c3ccoc3C)c2)cc1OC	.	.	.	0	12	.	.	.
CCOc1ccccc1Nc1nc(-c2sc(NC(=O)c3ccc([N+](=O)[O-])cc3)nc2C)cs1	86	-13	17	79*	.	20	20*	-4
COc1ccc(N2C(=O)c3ccccc3NC23CCCC3)cc1	104	-20	25	19*	21	2	2	-6
Cc1ccc(/C=N/NC(=O)c2ccccn2)s1	84	-61	46	18*	41	21	31*	19*
Brc1ccc(-c2ncc(-c3ccccc3)cn2)cc1	97	-43	-2	-3	10	11	.	.
CCc1cc(C(=O)c2ccccc2)c(N)s1	.	.	.	21*	-8	.	-3	-10
CCN(CC)c1ccc(/C=N/NC(=O)c2cnccn2)cc1	112	-37	36	1	21	0	.	.
Cc1nc(NC(=O)c2ccccc2)sc1-c1csc(Nc2cccc(Cl)c2)n1	81	-18	13	42*	.	25	27*	-18
COC(=O)c1ccc(NC(=O)c2cc3sccc3n2C)cc1	89	-25	9	-4	2	16	.	.
O=C(CNC(=O)c1cccs1)Nc1cccc(S(=O)(=O)N2CCOCC2)c1	.	.	.	.	-5	.	.	.
O=C(O)CC1SC(N/N=C/c2ccc(Br)cc2)NC1=O (centres undefined)	100	-2	10	17*	-1	7	24*	-10
Oc1ccc(/C(Cc2ccc3ccccc3n2)=N\Nc2ccccc2)c(O)c1	123	-9	2	-2	-4	-20	.	.
O=C(O)c1ccc(COc2ccc3c4c(c(=O)oc3c2)CCC4)o1	86	18	-26	78*	3	20	79*	34*
Cc1c(NC(=O)c2ccc(NC(=O)C3CC3)cc2)cccc1C(=O)O	.	.	.	24*	4	.	20*	-16
COc1ccc(C(=O)O/N=C(\N)c2ccccn2)cc1	.	.	.	80*	92*	.	86*	92*
COc1ccc(-c2ccn(-c3cccc(F)n3)n2)cc1	110	-59	3	22*	-5	-10	33*	18*
CCCOc1cccc(C(=O)Nc2ccc3c(c2)OCCO3)c1	.	.	.	21*	52*	.	40*	25*
COc1cccc2cc(-c3csc(NC(=O)CCC(=O)NCCCN4CCC(C)CC4)n3)c(=O)oc12	.	.	31	27*	44	.	2	-15
COc1ccc(CNC(=O)CC2C(=O)NCCN2CC(C)(C)C)c(OC)c1 (centres undefined)	107	-3	1	0	4	-2	.	.
Cc1c(C(=O)Nc2ccccn2)oc2c(Cl)cccc12	.	.	.	.	0	.	.	.
